Test system: MS2 coat protein
Test: apparent Kd, MS2 coat protein; higher = weaker binding; RNA-MaP array
Outline: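 Fluorescently labeled MS2 coat protein, from 1.5 nM to 3 μM, was incubated at room temperature with designed RNAs transcribed on an Illumina sequencing chip from sequenced DNA templates. Times ran from 0.8–1.5 h at the lowest concentrations to 10–20 min at the highest, in Tris-HCl pH 7.5 buffer with KCl, MgCl2, BSA, DTT, tRNA and Tween20, with or without input ligand. Each apparent Kd is the median of per-cluster binding-curve fits, and designs with fewer than 10 measured clusters were excluded.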

[1] = designed as: OFF switch for flavin mononucleotide, no ligand
[2] = ligand present: flavin mononucleotide, designed as: OFF switch for flavin mononucleotide
[3] = designed as: ON switch for flavin mononucleotide, no ligand
[4] = ligand present: flavin mononucleotide, designed as: ON switch for flavin mononucleotide
[5] = designed as: OFF switch for theophylline, no ligand
[6] = ligand present: theophylline, designed as: OFF switch for theophylline
[7] = designed as: ON switch for tryptophan, no ligand
[8] = ligand present: tryptophan, designed as: ON switch for tryptophan
[9] = designed as: ON switch for theophylline, no ligand
[10] = ligand present: theophylline, designed as: ON switch for theophylline

Sequence | apparent Kd [1] | apparent Kd [2] | further results
AGGGUACAUGAGGAUCACCCAUGUUAGGAUAUGUCCGGUACGGCCGCCGUACCAGGCAACAGAAGGAACACAGC | 30.2 nM | 26.2 nM | 
AGUAGACGAGGAUAUACGGGCAUAUUUGAUAAGAAGAACAGACAUGAGGAUCACCCAUGUAGAAGGCGAGGCUA | 11.1 nM | 10.6 nM | 
AGUAGGCAUUCAGGAUAUGGGGAUUUCUCACUGCCACAUGAGGAUCACCCAUGUGGAAGGUACACCCAGAAGGGAAAGUGGUUA |  |  | apparent Kd [3]: 17 nM; apparent Kd [4]: 11.3 nM
AGUCACUUCUAGAAGGCGCGGACUUACUAGCGGCGAGGAUAUAGUAGGAACAUGAGGAUCACCCAUGUCUAUUGGGUACGGCCC | 14.2 nM | 14.9 nM | 
AGUCGUACCAAGAAGGUACCCGGCUAAUGGUGGUAAGGAUAUUGUACGAACCCUAACAUGAGGAUCACCCAUGUCCACAGUGGG | 53.5 nM | 33 nM | 
AGUGAGGUUCUAGGAUAUCUCCCUCGAGUGCAGCUACAUGAGGAUCACCCAUGUCAUGGGUGUCGAGAGAAGGAGAAGGGCUUA | 74.5 nM | 104 nM | 
AUAAUAACAUGAGGAUCACCCAUGUCCUCUUGGCGGCGGCUUAGAAGGUCGACUACUUUUCUUUCGAAGGAUAUAACCUGUUCU | 913 nM | 733 nM | 
AUACAAUCAGGAUAUACUAGGCGAUAACAGAUUAUGACGUCACAUGAGGAUCACCCAUGUAGAAGGGAUCAGGA | 39.2 nM | 53.1 nM | 
AUAUAAACGCAGAAGGAUCGUUUCCUUUAAAUGAUAGGAUAUGCCAACCUUGACAUGAGGAUCACCCAUGUGUUACUCUGUUUU | 113 nM | 98.2 nM | 
AUAUUGUUUAUAGGAUAUUACACUAAGGUGACAUGAGGAUCACCCAUGUCCUCAACCACACGACUUAAGAAGGAUAAACGUUGG | 46.5 nM | 54.9 nM | 
AUCUGGAGAGGAUAUUGAUCGGAACACAUGAGGAUCACCCAUGUGAGCCCUCGUGUCCCUCAAGAAGGCUCGGGCG | 5.73 nM | 7.71 nM | 
AUGCACGGGCUAAUCUGCGAUUGGCACGAUACCAGAGAUCAAGACCUCCCUUGGCAGCGUGUCACAUGAGGAUCACCCAUGUGGA |  |  | apparent Kd [5]: 131 nM; apparent Kd [6]: 94.8 nM
AUGCCACCAUACCGCAGUAAUACAUGAGGAUCACCCAUGUAGGAGGAUAUACUUUUGGUAAUGAUGUAGAAGGCCUAGUGGUAC |  |  | apparent Kd [3]: 5.91 nM; apparent Kd [4]: 6.09 nM
AUUAAGUCGACAGGAUAUCCGUACUUUGAGUAAGGAGAAGGGUCUACAAAGGUACAUGAGGAUCACCCAUGUGACUUGGCCGUC |  |  | apparent Kd [3]: 10.1 nM; apparent Kd [4]: 7.7 nM
AUUGACUCAGAGAAGGGACUCAACAUGAGGAUCACCCAUGUUCUUUCGAAUAAAGGCUCUUAGGGUCAGGAUAUCUGUACGUAA |  |  | apparent Kd [3]: 9.6 nM; apparent Kd [4]: 9.99 nM
CAAAACUGAGGAUAUACAAAGAAAUGGAACAUAGUACAGUAACAUGAGGAUCACCCAUGUAGAAGGCAGGACUA | 6.01 nM | 6.6 nM | 
CAACUGCUUGAGCUUACUUAUUGGACUUCCCGAGGACCGGUACGGCCGCCACUCGCAGGGACACAUGAGGAUCACCCAUGUAAAG |  |  | apparent Kd (designed as: OFF switch for tryptophan, no ligand): 15.7 nM; apparent Kd (ligand present: tryptophan, designed as: OFF switch for tryptophan): 16.2 nM
CAAGACAUGAGGAUCACCCAUGUGGUGUACCGAGGACCGGUACGGCCGCCACUCGUUCAUCGGUCGACAAGCUACCCUUCAAGGU |  |  | apparent Kd [7]: 24.2 nM; apparent Kd [8]: 38.7 nM
CAAUACGAUGUCAGGAUAUUAUUUCAAGUAGACGGUAAGAAGGGACAUGAGGAUCACCCAUGUACGGAAUACGC | 6.35 nM | 6.32 nM | 
CAAUUUCGAAUAGAUACCAGCUGUCAUAAACACAUGAGGAUCACCCAUGUGCUUCUCGUCAGCCCUUGGCAGCUAUAACUAGAGC |  |  | apparent Kd [9]: 15.8 nM; apparent Kd [10]: 10 nM
CACAUGAGGAUCACCCAUGUCGCGGUGUGACCGAUACUCGAAUAGGAUAUGCUUGACACUUCGUGGCAGAAGGAUUGAGGUUCG | 76.6 nM | 54.9 nM | 
CACGUACAUGAGGAUCACCCAUGUAUGUCCGAAACGCGAGUACAGGAUAUGAUAUGGAGAAGUCUUCAGAAGGGUACAAAUCGC |  |  | apparent Kd [3]: 58.4 nM; apparent Kd [4]: 21.6 nM
CAUAUCAAUUCAGGAUAUUCUGUUUAAUACAUGAGGAUCACCCAUGUCCUCCAAAGAUUAGCAAGGAAGAAGGGAAGUAAACAG | 82.2 nM | 69 nM | 
CAUGACAUGAGGAUCACCCAUGUAUCCAGUCGAGGACCGGUACGGCCGCCACUCGGUGCCUUCAAAUUUACAGACAGGUGACAGG |  |  | apparent Kd [7]: 33.7 nM; apparent Kd [8]: 22.8 nM
CCAGCAUGGCAGACCAUACAUGAGGAUCACCCAUGUAGAAGCUAGGAUAUAAAUGUAACACACUAUUAGAAGGAGCGCUACCUU | 8.55 nM | 6.51 nM | 
CCAUUGCAUGGAGGAUAUGAGCAGUAAGUACUCUCAGAAGGCCACGGAGUAAACAAACCAUCUUACAUGAGGAUCACCCAUGUA |  |  | apparent Kd [3]: 13 nM; apparent Kd [4]: 7.69 nM
CCAUUGUCAGGAUAUUGUGGUUUAGCGUCGAAAGGGCUUAGCAAGAAGGGACAUGAGGAUCACCCAUGUGUAGU | 33.8 nM | 146 nM | 

Sequence | apparent Kd [1] | apparent Kd [2] | further results
CCCGGUGACUAGAAGGCGCCACAUGAGGAUCACCCAUGUAUCAAAGACCGGUGAUUGCCGACGGGCGAGGAUAUAGGUGCGACG | 8.18 nM | 14.5 nM | 
CCGCGCGUAGGAUAUACUAGUGUAUCAGUCGGUAUUGGAAAACAUGAGGAUCACCCAUGUAGAAGGACGCUAAU | 8.4 nM | 10.5 nM | 
CCUCACUUGAAGAAGGACAGCUUCGGUCACAUCGGAACAUGAGGAUCACCCAUGUGACGCGUGGUGUAGGAUAUUCGUAAGGCA | 57.6 nM | 147 nM | 
CCUCGUGGACAGGAUAUACACUCGUAUGAUCAUGUAGAAGGGUCCACAUGAGGAUCACCCAUGUUGACAGCCGU | 60.5 nM | 81.4 nM | 
CCUGUGAUCCACAUGAGGAUCACCCAUGUAUAAGUGAUUGACAGAAGGAGAGCAUGCUUGUGAUUCUAGGAUAUGUUUCUCAUA | 25.2 nM | 25.9 nM | 
CCUUAGUGAGGAUAUGCAUAGCCUUGGCGGCCAGGAGCCAAGCAGAAGGCACAUGAGGAUCACCCAUGUCCGGU | 16.6 nM | 22.8 nM | 
CGACUCCCAGAGAAGGCCGCAAACAUGAGGAUCACCCAUGUACUACCUGAGUCUCGGGCGGUACCGGAGGAUAUCUAGGCUCGC |  |  | apparent Kd [3]: 26.6 nM; apparent Kd [4]: 10.9 nM
CGAGUUUGCAAAGGAUAUCGGUUUUGAACAGACCGAGAAGGUUGACUGUACAUGAGGAUCACCCAUGUGUGCUCGAUAUAAAGA |  |  | apparent Kd [3]: 7.72 nM; apparent Kd [4]: 7.04 nM
CGAUACCAUGGUCAGGAUAUGAAACAGCUGACAUGAGGAUCACCCAUGUGAUAGGCAGGUGGACUUCAGAAGGGACACAUACACCA |  |  | apparent Kd [3]: 184 nM; apparent Kd [4]: 50.2 nM
CGCAGACUGUUAGGAUAUGAUACUAACAUGAGGAUCACCCAUGUUUACUCAGUGGAUAAGCAGAGUCAGAAGGAACAUUACGCA |  |  | apparent Kd [3]: 12.2 nM; apparent Kd [4]: 9.29 nM
CGCGGACCACCUGAUACCAGCGCAGUCAUGCAUGAACCCAACAUGAGGAUCACCCAUGUACGCCCUUGGCAGCAGGGAAAAGUCG |  |  | apparent Kd [5]: 161 nM; apparent Kd [6]: 267 nM
CGCUAACAUGAGGAUCACCCAUGUGAGGAUAUUCGCGGCGGACCGGGCUUUGGCGCUCGAAGAAGGCACAACGG | 12.8 nM | 24.5 nM | 
CGCUUGUUCAUAGGAUAUGCUAGGUAACUCAUGGUGAGUUGGGGAACAUGAGGAUCACCCAUGUGGCAGAAGGAUGGCGUUAAU | 65 nM | 55.3 nM | 
CGGCGACAUGAGGAUCACCCAUGUUAGGAUAUUCAGUUAACUGUGUUUGAUCGUUUGAGAAGAAGGAACGUGAG | 10.7 nM | 10.2 nM | 
CGGUAGUUUUAGAAGGAGCAACCAAGUUUACAUGAGGAUCACCCAUGUGUGAGGAUAUGUUAAGGCUAGGAUAUAAUAGAACCU | 25.4 nM | 23.4 nM | 
CGUUACAUAGAGAAGGUUCAUAAGAUCAAAUAACAUGAGGAUCACCCAUGUAUGUAAGCAUGAGGAAAGGAUAUCUACCGCCAG |  |  | apparent Kd [3]: 144 nM; apparent Kd [4]: 70.1 nM
CUAAUGGUUGCAGGAUAUCGAAAACCGCACAUGAGGAUCACCCAUGUCGCUAAGCGUGACAUAGUCGAGAAGGGCAUGACAACU | 37.3 nM | 14.8 nM | 
CUACAUGGGCUCGAUACCAGUCAGCUCUCGCGUCUCUCAGACAUGAGGAUCACCCAUGUUGACCCUUGGCAGCGACGAUGUAGGC |  |  | apparent Kd [5]: 79.8 nM; apparent Kd [6]: 500 nM
CUAUACGUAACAUGAGGAUCACCCAUGUUCAGGUGACCAGGAAGAAGGGCUAGCAGAGUAGUUCAGCAGGAUAUUCGAUUAGAC | 38.6 nM | 28.9 nM | 
CUCGCGUGAGGAUAUGCCACGCCCGAAAGGCCGGGUCAUCGGCAGAAGGCACAUGAGGAUCACCCAUGUAUCGC | 13.3 nM | 63.9 nM | 
CUCGGCGCCCAAGGAUAUAGUGGAGGUAAGAAACUAGAAGGUGGUGUGCUAACAUGUUGUCCUUUACAUGAGGAUCACCCAUGU | 38.6 nM | 32.9 nM | 
CUCUUAGAAGGAUAUUAAUAAUGUUACAUGAGGAUCACCCAUGUCUCAAUAUGUGACCGUUAAGAAGGUCUAUCGC | 9.2 nM | 8.16 nM | 
CUCUUAGGACAGGAUAUGGAACGCAUGUGUGCUCCAGAAGGGUCUACAUGAGGAUCACCCAUGUUCGGGACGGU | 530 nM | 469 nM | 
CUUAUACAUGAGGAUCACCCAUGUGGUGAUACCAGCCACGAUCAAGGCCCUUGGCAGCACAAAGGGAAUAAUAUGAUUACAAAAC |  |  | apparent Kd [9]: 227 nM; apparent Kd [10]: 212 nM
CUUGUGGCACAGGAUAUUCCGACGUAAUCAAAUGAAGAAGGGUGCACAUGAGGAUCACCCAUGUGUGAACACAA | 12.3 nM | 26.8 nM | 
GAAAUAGUAGUUAGGAUAUGUAAUUGAAGACAUAUACAGAAGGAACAUGAGGAUCACCCAUGUAUUGGGAUGGA | 196 nM | 126 nM | 
GAACACCAGAAGAAGGGAGACAUGAGGAUCACCCAUGUUUAAAUACGAAAUAAGGUAAAAGCAACACAGGAUAUUCGGCUCUAC |  |  | apparent Kd [3]: 22.6 nM; apparent Kd [4]: 18 nM

From the EternaBench riboswitch data
